Measured values from ChEMBL document CHEMBL4765291, “Design, synthesis and biological evaluation of novel 3,4-dihydro-2(1H)-quinolinone derivatives as potential chitin synthase inhibitors and antifungal agents” (Eur J Med Chem, 2020).
≈ marks a conversion by molar mass, not a printed value.

How the values were obtained:
Aspergillus flavus [1] = experiment: Synergistic antifungal activity against Aspergillus flavus ATCC 16870 assessed as fractional inhibitory concentration index in presence of fluconazole by checkerboard method; assay type: functional
Summary of the method: (§1)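 Checkerboard combined with two-fold broth dilution, pairing test compound with fluconazole or polyoxin B. FIC index = (MIC A combined/MIC A alone) + (MIC B combined/MIC B alone); >2 antagonistic, 1–2 additive, ≤1 synergistic. Three independent repeats.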

Escherichia coli = experiment: Antibacterial activity against Escherichia coli JM 109
[2] = Inhibition of Candida tropicalis ATCC 750 chitin synthase using UDP-GlcNAc as substrate
Summary of the method: (§2)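 Chitin synthase prepared from C. tropicalis ATCC 750 by low- and high-speed centrifugation. DMSO stocks (10 mg/mL) diluted in 50 mM Tris-HCl pH 7.5; test concentrations 300–9.375 µg/mL. Chitin synthesized in WGA-coated wells, bound with WGA-HRP, washed, developed with TMB/H2O2, stopped with 2 M H2SO4, OD read. Duplicate; polyoxin B positive control.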

Candida tropicalis = experiment: Inhibition of Candida tropicalis ATCC 750 chitin synthase at 300 ug/ml using UDP-GlcNAc as substrate relative to control; details: dose 300.0 µg/ml; summary of the method: as §2
Staphylococcus aureus [3] = experiment: Antibacterial activity against methicillin-resistant Staphylococcus aureus N. 315; assay type: functional
Summary of the method: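 Two-fold serial broth dilution in 96-well plates per national clinical standard; beef extract peptone medium (1% peptone, 0.3% beef extract, 0.5% NaCl, […]). Compounds from DMSO stock diluted to test concentrations; incubation 18–24 h. MIC recorded; each group tested independently in triplicate.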

Bacillus subtilis = experiment: Antibacterial activity against Bacillus subtilis ATCC 6633; assay type: functional
Summary of the method: (§3)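 Two-fold serial broth dilution in 96-well plates following National Committee standards; compounds tested at different concentrations. Medium: beef extract peptone (1% peptone, 0.3% beef extract, 0.5% NaCl). Incubation 18–24 h. MIC recorded; streptomycin and norfloxacin as control drugs; each group tested in triplicate.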

Candida albicans [4] = experiment: Synergistic antifungal activity against Candida albicans ATCC 76615 assessed as fractional inhibitory concentration index in presence of Polyoxin B by checkerboard method; assay type: functional; summary of the method: as §1
Aspergillus fumigatus [5] = experiment: Antifungal activity against Aspergillus fumigatus GIMCC 3.19 incubated for 48 hrs by two-fold broth dilution analysis; assay type: functional
Summary of the method: (§4)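 Stock solutions in DMSO, diluted to 0.25–512 µg/mL; two-fold serial broth dilution in 96-well plates. Fungi grown on modified Sabouraud chloramphenicol agar (1% peptone, 2% glucose, […]). Incubated 48 h at 37 °C, then MIC (µg/mL) recorded. Fluconazole and polyoxin B as positive controls; each group tested in triplicate.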

Candida albicans [6] = experiment: Antifungal activity against Candida albicans ATCC 76615 incubated for 48 hrs by two-fold broth dilution analysis; assay type: functional; summary of the method: as §4
Aspergillus fumigatus [7] = experiment: Synergistic antifungal activity against Aspergillus fumigatus GIMCC 3.19 assessed as fractional inhibitory concentration index in presence of Polyoxin B by checkerboard method; assay type: functional; summary of the method: as §1
Aspergillus flavus [8] = experiment: Antifungal activity against Aspergillus flavus ATCC 16870 incubated for 48 hrs by two-fold broth dilution analysis; assay type: functional; summary of the method: as §4
Candida albicans [9] = experiment: Synergistic antifungal activity against Candida albicans ATCC 76615 assessed as fractional inhibitory concentration index in presence of fluconazole by checkerboard method; assay type: functional; summary of the method: as §1
Cryptococcus neoformans [10] = experiment: Synergistic antifungal activity against Cryptococcus neoformans ATCC 32719 assessed as fractional inhibitory concentration index in presence of fluconazole by checkerboard method; assay type: functional; summary of the method: as §1
Cryptococcus neoformans [11] = experiment: Antifungal activity against Cryptococcus neoformans ATCC 32719 incubated for 48 hrs by two-fold broth dilution analysis; assay type: functional; summary of the method: as §4
Proteus vulgaris = experiment: Antibacterial activity against Bacillus proteus ATCC 8427; assay type: functional; summary of the method: as §3
Aspergillus fumigatus [12] = experiment: Synergistic antifungal activity against Aspergillus fumigatus GIMCC 3.19 assessed as fractional inhibitory concentration index in presence of fluconazole by checkerboard method; assay type: functional; summary of the method: as §1
Candida albicans [13] = experiment: Antifungal activity against Candida albicans ATCC 90023 incubated for 48 hrs by two-fold broth dilution analysis; assay type: functional; summary of the method: as §4
Cryptococcus neoformans [14] = experiment: Synergistic antifungal activity against Cryptococcus neoformans ATCC 32719 assessed as fractional inhibitory concentration index in presence of Polyoxin B by checkerboard method; assay type: functional; summary of the method: as §1
Staphylococcus aureus [15] = experiment: Antibacterial activity against Staphylococcus aureus ATCC 25923; assay type: functional; summary of the method: as §3
Aspergillus flavus [16] = experiment: Synergistic antifungal activity against Aspergillus flavus ATCC 16870 assessed as fractional inhibitory concentration index in presence of Polyoxin B by two-fold broth dilution checkerboard method; assay type: functional; summary of the method: as §1
Candida albicans [17] = experiment: Synergistic antifungal activity against Candida albicans ATCC 90023 assessed as fractional inhibitory concentration index in presence of Polyoxin B by checkerboard method; assay type: functional; summary of the method: as §1
Pseudomonas aeruginosa = experiment: Antibacterial activity against Pseudomonas aeruginosa ATCC 9027; assay type: functional; summary of the method: as §3
Candida albicans [18] = experiment: Synergistic antifungal activity against Candida albicans ATCC 90023 assessed as fractional inhibitory concentration index in presence of fluconazole by checkerboard method; assay type: functional; summary of the method: as §1
[19] = Noncompetitive inhibition of Candida tropicalis ATCC 750 chitin synthase using […] as substrate by Lineweaver-Burk plot
Summary of the method: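 Same WGA-capture chitin synthase assay, run with UDP-GlcNAc at 0.5, 1.0, 1.5 and 2.0 mM and inhibitor at 0, 0.032, 0.126 and 0.25 mM. Inhibition type read from Lineweaver-Burk plots; Ki taken from the intersection of the lines.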

COc1ccccc1NC(=O)/C=C/C(=O)NC1Cc2ccccc2NC1=O (stereo not given)
fractional inhibitory concentration index (FICI) (Aspergillus flavus [1]): 1 | MIC (Escherichia coli): 256 µg/mL (≈ 701 µM) | IC50 [2]: 160 µM | inhibition (Candida tropicalis): 82.3% | MIC (Staphylococcus aureus [3]): 256 µg/mL (≈ 701 µM) | MIC (Bacillus subtilis): 256 µg/mL (≈ 701 µM) | fractional inhibitory concentration index (FICI) (Candida albicans [4]): 0.5 | MIC (Aspergillus fumigatus [5]): 4 µg/mL (≈ 10.9 µM) | MIC (Candida albicans [6]): 1 µg/mL (≈ 2.74 µM) | fractional inhibitory concentration index (FICI) (Aspergillus fumigatus [7]): 0.375 | MIC (Aspergillus flavus [8]): 2 µg/mL (≈ 5.47 µM) | fractional inhibitory concentration index (FICI) (Candida albicans [9]): 0.75 | fractional inhibitory concentration index (FICI) (Cryptococcus neoformans [10]): 0.5 | MIC (Cryptococcus neoformans [11]): 8 µg/mL (≈ 21.9 µM) | MIC (Proteus vulgaris): 256 µg/mL (≈ 701 µM) | fractional inhibitory concentration index (FICI) (Aspergillus fumigatus [12]): 0.375 | MIC (Candida albicans [13]): 1 µg/mL (≈ 2.74 µM) | fractional inhibitory concentration index (FICI) (Cryptococcus neoformans [14]): 1 | MIC (Staphylococcus aureus [15]): 128 µg/mL (≈ 350 µM) | fractional inhibitory concentration index (FICI) (Aspergillus flavus [16]): 0.75 | fractional inhibitory concentration index (FICI) (Candida albicans [17]): 0.375 | MIC (Pseudomonas aeruginosa): 512 µg/mL (≈ 1400 µM) | fractional inhibitory concentration index (FICI) (Candida albicans [18]): 0.5

Cc1cccc(NC(=O)/C=C/C(=O)NC2Cc3ccccc3NC2=O)c1 (stereo not given)
fractional inhibitory concentration index (FICI) (Aspergillus flavus [1]): 1.5 | MIC (Escherichia coli): 512 µg/mL (≈ 1470 µM) | IC50 [2]: 90 µM | inhibition (Candida tropicalis): 78.3% | MIC (Staphylococcus aureus [3]): 512 µg/mL (≈ 1470 µM) | MIC (Bacillus subtilis): 256 µg/mL (≈ 733 µM) | fractional inhibitory concentration index (FICI) (Candida albicans [4]): 1 | MIC (Aspergillus fumigatus [5]): 4 µg/mL (≈ 11.4 µM) | MIC (Candida albicans [6]): 2 µg/mL (≈ 5.72 µM) | fractional inhibitory concentration index (FICI) (Aspergillus fumigatus [7]): 0.75 | MIC (Aspergillus flavus [8]): 2 µg/mL (≈ 5.72 µM) | fractional inhibitory concentration index (FICI) (Candida albicans [9]): 1.5 | fractional inhibitory concentration index (FICI) (Cryptococcus neoformans [10]): 1.5 | MIC (Cryptococcus neoformans [11]): 64 µg/mL (≈ 183 µM) | Ki [19]: 120 µM | MIC (Proteus vulgaris): 256 µg/mL (≈ 733 µM) | fractional inhibitory concentration index (FICI) (Aspergillus fumigatus [12]): 0.75 | MIC (Candida albicans [13]): 1 µg/mL (≈ 2.86 µM) | fractional inhibitory concentration index (FICI) (Cryptococcus neoformans [14]): 2 | MIC (Staphylococcus aureus [15]): 128 µg/mL (≈ 366 µM) | fractional inhibitory concentration index (FICI) (Aspergillus flavus [16]): 1 | fractional inhibitory concentration index (FICI) (Candida albicans [17]): 0.375 | MIC (Pseudomonas aeruginosa): 512 µg/mL (≈ 1470 µM) | fractional inhibitory concentration index (FICI) (Candida albicans [18]): 0.5

O=C(/C=C/C(=O)NC1Cc2ccccc2NC1=O)Nc1ccc(F)c(F)c1 (stereo not given)
MIC (Escherichia coli): 512 µg/mL (≈ 1380 µM) | IC50 [2]: 340 µM | inhibition (Candida tropicalis): 66.5% | MIC (Staphylococcus aureus [3]): 512 µg/mL (≈ 1380 µM) | MIC (Bacillus subtilis): 512 µg/mL (≈ 1380 µM) | MIC (Aspergillus fumigatus [5]): 8 µg/mL (≈ 21.5 µM) | MIC (Candida albicans [6]): 4 µg/mL (≈ 10.8 µM) | MIC (Aspergillus flavus [8]): 8 µg/mL (≈ 21.5 µM) | MIC (Cryptococcus neoformans [11]): 16 µg/mL (≈ 43.1 µM) | MIC (Proteus vulgaris): 512 µg/mL (≈ 1380 µM) | MIC (Candida albicans [13]): 2 µg/mL (≈ 5.39 µM) | MIC (Staphylococcus aureus [15]): 256 µg/mL (≈ 689 µM) | MIC (Pseudomonas aeruginosa): 512 µg/mL (≈ 1380 µM)
